Test results taken from ChEMBL document CHEMBL1821557, “Novel aryloxy azolyl chalcones with potent activity against Mycobacterium tuberculosis H37Rv” (Eur J Med Chem, 2011).
In brackets after ≈: the same amount, converted by molar mass.

Experiments:
[1] = tested on: Mycobacterium tuberculosis; assay: Antitubercular activity against Mycobacterium tuberculosis H37Rv after 4 weeks by agar proportion method; format: functional; conditions: 672 h
Summary of the method: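 Agar proportion method on Middlebrook 7H10 agar slants with OADC; compounds in DMSO added at 0.1 mL per 1.9 mL medium. Inoculum was H37Rv grown on L–J medium and suspended in saline with 0.05% Tween-80, ~10^5 bacilli per tube. Incubated 37 °C for 4 weeks; MIC is the lowest concentration with no visible growth.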

[2] = (§1) Cytotoxicity against african green monkey Vero cells assessed as growth inhibition at 10 times MIC after 24 hrs by MTS assay; format: cell-based; conditions: chlorocebus sabaeus, Vero cells; read-out: GI
Summary of the method: (§2)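 Vero cells or mouse bone-marrow-derived macrophages plated at 20,000 cells/well and allowed to adhere overnight (37 °C, 5% CO2). Compounds added at several concentrations for 24 h, then MTS for 2 h, with OD read at 490 nm. IC50 is the concentration giving 50% viability loss; a compound counts as toxic if IC50 ≤10× MIC.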

[3] = tested on: Mycobacterium tuberculosis; assay: Antitubercular activity against Mycobacterium tuberculosis H37Rv infected in Swiss mouse infected assessed as mouse survival at 100 mg/kg/day, po for 28 days measured on day 30 post infection; format: functional
Summary of the method: (§3)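 Outbred Swiss mice infected i.v. with H37Rv at 10^7 CFU/mouse, in groups of 6–8. Daily oral dosing for 28 days: test compounds at 100 mg/kg in peanut oil, or isoniazid at 25 mg/kg. Percent survivors and mean survival time were recorded on day 30 and day 40.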

[4] = tested on: Mycobacterium tuberculosis; assay: Ex-vivo antitubercular activity against Mycobacterium tuberculosis H37Rv infected in mouse BMDM cells assessed as reduction in intracellular bacterial level after 4 days at 5 times MIC; format: functional; design: scale not given: the % may be the effect or the level left
Vero = assay: as §1; format: cell-based; conditions: chlorocebus sabaeus, vero, 24 h; summary of the method: as §2
[5] = tested on: Mycobacterium tuberculosis; assay: Antitubercular activity against Mycobacterium tuberculosis H37Rv infected in Swiss mouse assessed as inhibition of viable bacterial counts in lungs at 100 mg/kg, po for 28 days measured on day 30 post infection; format: functional
[6] = tested on: Mycobacterium tuberculosis; assay: Antitubercular activity against Mycobacterium tuberculosis H37Rv infected in Swiss mouse infected assessed as mean survival time of mouse at 100 mg/kg/day, po for 28 days measured on day 30 post infection; format: functional; summary of the method: as §3
[7] = tested on: Mycobacterium tuberculosis; assay: Antitubercular activity against Mycobacterium tuberculosis H37Rv infected in Swiss mouse infected assessed as mouse survival at 100 mg/kg/day, po for 28 days measured on day 40 post infection; format: functional; summary of the method: as §3
[8] = Cytotoxicity against mouse BMDM cells assessed as growth inhibition at 10 times MIC after 24 hrs by MTS assay; format: cell-based; summary of the method: as §2
[9] = tested on: Mycobacterium tuberculosis; assay: Antitubercular activity against Mycobacterium tuberculosis H37Rv infected in Swiss mouse infected assessed as mean survival time of mouse survival at 100 mg/kg/day, po for 28 days measured on day 40 post infection; format: functional; summary of the method: as §3
[10] = tested on: Mycobacterium tuberculosis; assay: Antitubercular activity against Mycobacterium tuberculosis H37Rv infected in Swiss mouse infected assessed as mouse survival at 25 mg/kg/day, po for 28 days measured on day 40 post infection; format: functional; summary of the method: as §3
Mus musculus = assay: Antitubercular activity against Mycobacterium tuberculosis H37Rv infected in Swiss mouse infected assessed as mouse survival at 25 mg/kg/day, po for 28 days measured on day 30 post infection; format: functional; summary of the method: as §3
[11] = tested on: Mycobacterium tuberculosis; assay: Antitubercular activity against Mycobacterium tuberculosis H37Rv infected in Swiss mouse infected assessed as mean survival time of mouse at 25 mg/kg/day, po for 28 days measured on day 30 post infection; format: functional; summary of the method: as §3
[12] = tested on: Mycobacterium tuberculosis; assay: Antitubercular activity against Mycobacterium tuberculosis H37Rv infected in Swiss mouse assessed as inhibition of viable bacterial counts in lungs at 25 mg/kg, po for 28 days measured on day 30 post infection; format: functional
Summary of the method: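 Outbred Swiss mice infected i.v. with H37Rv at 10^7 CFU/mouse, in groups of 6–8. Test compounds were given orally at 100 mg/kg daily for 28 days in peanut oil; isoniazid at 25 mg/kg for 28 days. On day 30, serial dilutions of lung homogenate were plated on 7H11 agar and colonies counted after 3–4 weeks at 37 °C. Result is % inhibition of lung CFU versus untreated controls.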

Q: With `O=C(/C=C/c1ccc(OCc2ccc(Cl)cc2Cl)cc1)c1ccc(OCc2ccc(Cl)cc2Cl)cc1` as the compound, how does the MIC [1] read?
A: The MIC was > 25 µg/mL.

Q: For `O=C(/C=C/c1ccc(OCc2cccc(Cl)c2)cc1)c1ccc(-n2ccnc2)cc1`, which inhibition at 24 h, 10 times MIC [2] is on record?
A: The inhibition at 24 h, 10 times MIC was 50%.

Q: What about the MIC [1] of the same compound?
A: The MIC was 3.12 µg/mL (≈ 7.52 µM).

Q: For `O=C(/C=C/c1ccc(OCc2ccc(Cl)cc2Cl)cc1)c1ccc(-n2ccnc2)cc1`, which survival at 100 mg/kg/day [3] is on record?
A: Its survival at 100 mg/kg/day is 100%.

Q: What about the Activity [4] of the same compound?
A: Its Activity is 99%.

Q: What about the Activity (Vero) of the same compound?
A: The Activity was “Non-toxic”.

Q: And the inhibition in vivo at 100 mg/kg [5]?
A: The inhibition in vivo at 100 mg/kg was 13%.

Q: And the MST [6]?
A: The MST was 30 days.

Q: What about the MIC [1] of the same compound?
A: The MIC was 3.12 µg/mL (≈ 6.94 µM).

Q: What about the survival at 100 mg/kg/day [7] of the same compound?
A: Its survival at 100 mg/kg/day is 83%.

Q: And the Activity [8]?
A: The Activity was “Non-toxic”.

Q: What about the MST [9] of the same compound?
A: The MST was 38.5 days.

Q: With `O=C(/C=C/c1ccc(OCc2cc(Cl)ccc2Cl)cc1)c1ccc(-n2ccnc2)cc1` as the compound, how does the MIC [1] read?
A: The MIC was 12.5 µg/mL (≈ 27.8 µM).

Q: Which Activity [4] does the source give for `O=C(/C=C/c1ccc(OCc2ccc(F)cc2F)cc1)c1ccc(-n2ccnc2)cc1` here?
A: The Activity was <50%.

Q: Which MIC [1] does the source give for `O=C(/C=C/c1ccc(OCc2cccc(Cl)c2)cc1)c1ccc(-n2cncn2)cc1` here?
A: The MIC was 12.5 µg/mL (≈ 30.1 µM).

Q: Which MIC [1] does the source give for `O=C(/C=C/c1ccc(OCc2ccc(Cl)cc2Cl)cc1)c1ccc(-n2cncn2)cc1` here?
A: Its MIC is 25 µg/mL (≈ 55.5 µM).

Q: For `O=C(/C=C/c1ccc(OCc2cc(Cl)ccc2Cl)cc1)c1ccc(-n2cncn2)cc1`, which MIC [1] is on record?
A: The MIC was > 25 µg/mL.

Q: For `O=C(/C=C/c1ccc(OCc2ccc(F)cc2F)cc1)c1ccc(-n2cncn2)cc1`, which MIC [1] is on record?
A: Its MIC is 12.5 µg/mL (≈ 29.9 µM).

Q: With `O=C(/C=C/c1ccc(OCc2cc(F)ccc2F)cc1)c1ccc(-n2cncn2)cc1` as the compound, how does the MIC [1] read?
A: Its MIC is > 25 µg/mL.

Q: Which MIC [1] does the source give for `O=C(/C=C/c1ccc(Oc2ccc(C(F)(F)F)cc2[N+](=O)[O-])cc1)c1ccc(-n2ccnc2)cc1` here?
A: Its MIC is 12.5 µg/mL (≈ 26.1 µM).

Q: Which MIC [1] does the source give for `O=C(/C=C/c1ccc(-n2ccnc2)cc1)c1ccc(OCc2cccc(Cl)c2)cc1` here?
A: The MIC was 6.25 µg/mL (≈ 15.1 µM).

Q: For `O=C(/C=C/c1ccc(-n2ccnc2)cc1)c1ccc(OCc2ccc(Cl)cc2Cl)cc1`, which Activity [4] is on record?
A: Its Activity is <50%.

Q: And the Activity (Vero)?
A: Its Activity is “Non-toxic”.

Q: What about the MIC [1] of the same compound?
A: The MIC was 1.56 µg/mL (≈ 3.47 µM).

Q: And the Activity [8]?
A: Its Activity is “Non-toxic”.

Q: What does the source list for `O=C(/C=C/c1ccc(-n2ccnc2)cc1)c1ccc(OCc2cc(Cl)ccc2Cl)cc1`?
A: inhibition at 24 h, 10 times MIC [2]: 50%; MIC [1]: 3.12 µg/mL (≈ 6.94 µM)

Q: With `O=C(/C=C/c1ccc(-n2ccnc2)cc1)c1ccc(OCc2ccc(F)cc2F)cc1` as the compound, how does the survival at 100 mg/kg/day [3] read?
A: The survival at 100 mg/kg/day was 100%.

Q: And the Activity [4]?
A: The Activity was 71%.

Q: What about the Activity (Vero) of the same compound?
A: The Activity was “Non-toxic”.

Q: And the inhibition in vivo at 100 mg/kg [5]?
A: Its inhibition in vivo at 100 mg/kg is 40%.

Q: What about the MST [6] of the same compound?
A: Its MST is 30 days.

Q: What about the MIC [1] of the same compound?
A: The MIC was 1.56 µg/mL (≈ 3.75 µM).

Q: What about the survival at 100 mg/kg/day [7] of the same compound?
A: The survival at 100 mg/kg/day was 100%.

Q: And the Activity [8]?
A: The Activity was “Non-toxic”.

Q: What about the MST [9] of the same compound?
A: The MST was 40 days.

Q: Which Activity [4] does the source give for `O=C(/C=C/c1ccc(-n2ccnc2)cc1)c1ccc(OCc2cc(F)ccc2F)cc1` here?
A: The Activity was <50%.

Q: What about the Activity (Vero) of the same compound?
A: The Activity was “Non-toxic”.

Q: And the MIC [1]?
A: Its MIC is 3.12 µg/mL (≈ 7.49 µM).

Q: What about the Activity [8] of the same compound?
A: The Activity was “Non-toxic”.

Q: For `O=C(/C=C/c1ccc(-n2cncn2)cc1)c1ccc(OCc2cccc(Cl)c2)cc1`, which Activity [4] is on record?
A: The Activity was <50%.

Q: What about the Activity (Vero) of the same compound?
A: Its Activity is “Non-toxic”.

Q: And the MIC [1]?
A: The MIC was 0.78 µg/mL (≈ 1.88 µM).

Q: What about the Activity [8] of the same compound?
A: Its Activity is “Non-toxic”.

Q: With `O=C(/C=C/c1ccc(-n2cncn2)cc1)c1ccc(OCc2ccc(Cl)cc2Cl)cc1` as the compound, how does the MIC [1] read?
A: The MIC was > 25 µg/mL.

Q: For `O=C(/C=C/c1ccc(-n2cncn2)cc1)c1ccc(OCc2cc(Cl)ccc2Cl)cc1`, which MIC [1] is on record?
A: The MIC was > 25 µg/mL.

Q: For `O=C(/C=C/c1ccc(-n2cncn2)cc1)c1ccc(OCc2ccc(F)cc2F)cc1`, which MIC [1] is on record?
A: Its MIC is 12.5 µg/mL (≈ 29.9 µM).

Q: With `O=C(/C=C/c1ccc(-n2cncn2)cc1)c1ccc(OCc2cc(F)ccc2F)cc1` as the compound, how does the inhibition at 24 h, 10 times MIC [2] read?
A: The inhibition at 24 h, 10 times MIC was 50%.

Q: And the MIC [1]?
A: The MIC was 3.12 µg/mL (≈ 7.47 µM).

Q: Which MIC [1] does the source give for `O=C(/C=C/c1ccc(-n2ccnc2)cc1)c1ccc(Oc2ccc(C(F)(F)F)cc2[N+](=O)[O-])cc1` here?
A: Its MIC is 12.5 µg/mL (≈ 26.1 µM).

Q: Which MIC [1] does the source give for `O=C(/C=C/c1ccc(-n2cncn2)cc1)c1ccc(Oc2ccc(C(F)(F)F)cc2[N+](=O)[O-])cc1` here?
A: Its MIC is 12.5 µg/mL (≈ 26 µM).

Q: With `O=C(/C=C/c1ccc(-n2ccnc2)cc1)c1ccc(-n2ccnc2)cc1` as the compound, how does the MIC [1] read?
A: Its MIC is > 25 µg/mL.

Q: Which MIC [1] does the source give for `O=C(/C=C/c1ccc(-n2cncn2)cc1)c1ccc(-n2cncn2)cc1` here?
A: The MIC was > 25 µg/mL.

Q: With `O=C(/C=C/c1ccccc1)c1ccc(OCc2ccc(Cl)cc2Cl)cc1` as the compound, how does the MIC [1] read?
A: The MIC was 12.5 µg/mL (≈ 32.6 µM).

Q: For `NNC(=O)c1ccncc1` [ISONIAZID], which survival at 25 mg/kg/day [10] is on record?
A: Its survival at 25 mg/kg/day is 100%.

Q: And the Activity (Vero)?
A: Its Activity is “Non-toxic”.

Q: What about the survival at 25 mg/kg/day (Mus musculus) of the same compound?
A: Its survival at 25 mg/kg/day is 100%.

Q: And the MST [11]?
A: Its MST is 30 days.

Q: What about the MIC [1] of the same compound?
A: Its MIC is 0.025 µg/mL (≈ 0.182 µM).

Q: What about the inhibition in vivo at 25 mg/kg [12] of the same compound?
A: Its inhibition in vivo at 25 mg/kg is 100%.

Q: And the Activity [8]?
A: The Activity was “Non-toxic”.
